High-throughput results deposited in PubChem by several laboratories.
The list is not random: actives were taken first. Their share in the collection is about 1.5%.
Ec RNAP inh – Escherichia coli RNA polymerase inhibition; P0A8V2; E. coli RNA polymerase, fluorescence transcription assay; inhibition, %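 (tested at 10 µM)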; 62,000 compounds, 0.2% hits; in the data active = inhibition above about 20%;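 also: 0% = enzyme without compound and 100% = no enzyme blank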
Target sequence (P0A8V2 whole entry, looked up): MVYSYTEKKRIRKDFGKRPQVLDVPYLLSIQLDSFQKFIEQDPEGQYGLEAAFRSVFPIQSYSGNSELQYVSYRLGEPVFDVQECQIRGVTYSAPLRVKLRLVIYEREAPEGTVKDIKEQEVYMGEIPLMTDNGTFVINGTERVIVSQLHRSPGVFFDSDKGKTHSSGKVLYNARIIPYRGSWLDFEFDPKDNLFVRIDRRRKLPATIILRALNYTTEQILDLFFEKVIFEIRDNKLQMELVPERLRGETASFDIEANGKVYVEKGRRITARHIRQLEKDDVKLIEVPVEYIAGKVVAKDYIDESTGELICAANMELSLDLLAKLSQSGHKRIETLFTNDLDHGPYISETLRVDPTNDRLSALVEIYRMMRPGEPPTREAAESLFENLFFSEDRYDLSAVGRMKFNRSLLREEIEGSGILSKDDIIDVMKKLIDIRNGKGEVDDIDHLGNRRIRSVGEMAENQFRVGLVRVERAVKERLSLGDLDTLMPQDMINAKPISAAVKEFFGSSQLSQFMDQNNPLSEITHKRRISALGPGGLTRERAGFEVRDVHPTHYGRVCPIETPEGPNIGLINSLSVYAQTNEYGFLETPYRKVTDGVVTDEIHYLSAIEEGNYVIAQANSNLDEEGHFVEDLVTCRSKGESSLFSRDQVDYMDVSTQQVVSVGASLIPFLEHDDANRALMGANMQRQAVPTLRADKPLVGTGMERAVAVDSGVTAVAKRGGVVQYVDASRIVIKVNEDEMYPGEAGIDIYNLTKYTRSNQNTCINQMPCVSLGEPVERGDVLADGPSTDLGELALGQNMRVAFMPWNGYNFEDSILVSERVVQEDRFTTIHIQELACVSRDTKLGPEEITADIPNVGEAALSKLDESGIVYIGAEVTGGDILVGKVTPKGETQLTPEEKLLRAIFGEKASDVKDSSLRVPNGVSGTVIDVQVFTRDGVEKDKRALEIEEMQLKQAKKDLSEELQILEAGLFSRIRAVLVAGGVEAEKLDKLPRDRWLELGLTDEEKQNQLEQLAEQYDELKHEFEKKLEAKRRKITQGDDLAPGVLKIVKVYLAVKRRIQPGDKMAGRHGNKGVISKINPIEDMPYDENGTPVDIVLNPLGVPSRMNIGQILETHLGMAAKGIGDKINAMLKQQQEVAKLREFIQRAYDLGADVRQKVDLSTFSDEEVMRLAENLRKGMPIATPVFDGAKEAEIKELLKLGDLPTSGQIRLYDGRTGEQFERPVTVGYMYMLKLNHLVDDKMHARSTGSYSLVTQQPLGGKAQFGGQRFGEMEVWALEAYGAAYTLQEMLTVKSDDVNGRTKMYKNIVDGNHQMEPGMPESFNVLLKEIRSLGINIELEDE
MK inhibit – inhibitors of Streptococcus pneumoniae mevalonate kinase; inhibition, % at 10 µM; purified MK, PK/LDH-coupled NADH absorbance 340 nm; AID 555; 65,000 compounds, 0.48% hits;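 active = ranked among the strongest by inhibition in the single 10 µM screen, a fixed top-ranked set picked for dose follow-up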
AP complement – alternative pathway complement inhibition, orthogonal assay; inhibition, % at 5 µM; AID 1235; Human serum alternative complement pathway, LPS-coated ELISA, C3 deposition; tested in compound mixtures; 62,000 compounds, 0.08% hits;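 active = inhibition above 30% in each of the two pooled mixtures holding the compound, so the lower value exceeds 30%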;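 also: 0% = serum in Mg-EGTA without compound and 100% = EDTA serum blank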
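Test system: human serum complement alternative pathway, C3 deposition onto LPS / Medium: Mg2+-EGTA GVB++ buffer containing human serum at 1:15 dilution / Probe or stimulus: Plate-bound LPS / Times: 1 h at 37 °C / Signal: ELISA with HRP anti-human C3 antibody, TMB substrate, absorbance 450 nm / Measure: percent inhibition / Repeats: two pool placements per compound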
DPM-DC inhibit – S. pneumoniae DPM-DC inhibition | purified DPM-DC, PK/LDH coupled NADH fluorescence | calls only at 10 µM | 65,000 compounds, 0.49% hits;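 active = the 320 compounds with the highest percent inhibition in the single-dose primary screen, excluding strongly autofluorescent ones, cut at about 32% in these data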;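 also: kinetic rate of NADH fluorescence loss reporting ADP formed by the decarboxylase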
Spn PMK inh – inhibitors of Streptococcus pneumoniae phosphomevalonate kinase. inhibition, % at 10 µM. AID 539. 65,000 compounds, 0.49% hits. purified PMK, PK/LDH-coupled NADH absorbance 340 nm;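 active = top-ranked compounds by inhibition in the single 10 µM screen, taking a fixed number of the strongest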;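 also: 0% = full reaction with DMSO carrier and 100% = background rate without enzyme reaction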
TNAP act mid DEA – human TNAP activation, intermediate phosphate acceptor; P05186; 64,000 tested, under 10 active; purified TNAP, CDP-star luminescence, 100 mM DEA, 30 min; hits give high values; scale: 0 levamisole-inhibited, 1 vehicle-only enzyme; AID 813; activation factor at 20 µM;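 active = activation factor of at least 2 at 20 µM, relative to controls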
Active calls of the source: *; i = inactive; x = not tested or not shown; + = active, no number; [ ] = dose if it differs, or a comment.

SMILES	Ec RNAP inh	MK inhibit	AP complement	DPM-DC inhibit	Spn PMK inh	TNAP act mid DEA
COc1cccc2cc(C(=O)N3CCN(c4ccccc4F)CC3)c(=O)oc12	-3	0	9	i	29*	1
COc1ccc(-c2coc3cc(O)ccc3c2=O)cc1OC	-9	0	27	+	17	0.9
CC(C)(O)P(C)(=O)c1ccccc1 (stereo not drawn)	5	7	17	+	14	0.9
COC(=O)c1c(C(=O)OC)c2ccncn2c1Cl	0	10	18	+	17	1
COC(=O)c1ccc(CSc2ccc3nnc(-c4cccc(F)c4)n3n2)o1	5	6	28	i	15	0.9
COc1ccc(OC)c(NC(=O)CSc2nnc(CNc3ccc(C)cc3C)o2)c1	9	9	10	i	11	1
O=C(CN1C(=O)CCC1=O)Nc1nc(-c2ccccn2)cs1	4	0	14	i	9	15*
CCOC(=O)c1[nH]nc(C(=O)c2ccc(Br)cc2)c1O	4	1	16	i	29*	0.9
CCc1ccc(S(=O)(=O)NCCc2cn3ccsc3n2)s1	7	4	12	i	7	1.1
OC1(CN2CCOCC2)C2CN3CCN(C2)CC1(c1ccccc1)C3 (stereo not drawn)	2	9	1	i	28*	0.9
COc1ccccc1N1CCN(C/C=C/c2ccc(N(C)C)cc2)CC1	x	35	25	i	0	0.9
O=C(c1ccccc1)c1ccc(OCC(O)CN2CCCCC2)cc1 (stereo not drawn)	6	9	20	i	0	0.9
N#Cc1ccc(-c2cccnc2)nc1SCC(=O)Nc1sc2c(c1C#N)CCC2	5	62*	x	i	47	0.9
CC(O)COc1ccc(/C(=N/O)c2ccccc2)cc1 (stereo not drawn)	-5	18	-14	+	0	1
CCOC(=O)c1cc2nc(Nc3ccc(OC)cc3)sc2s1	3	0	14	+	5	1
O/N=C1/CCCSc2ccccc21	2	4	15	i	8	0.9
CCN(CC)C(=O)c1sc2nc(-c3ccccn3)[nH]c(=O)c2c1C	8	0	3	+	11	x
CCOC(=O)CNC(=O)Nc1nnc(-c2ccc(OCC)cc2)o1	-8	4	-9	i	28*	1
Cc1onc(-c2ccccc2Cl)c1C(=O)OCC(=O)N1CCCc2ccccc21	x	2	4	i	10	1
CC(C)C(C(=O)NCC1CCCO1)N(Cc1ccco1)C(=O)CNS(=O)(=O)c1ccc(F)cc1 (stereo not drawn)	6	6	6	i	27*	0.9
COc1ccc(-c2c3c(=O)n(C)c(=O)n(C)c3cn2C2CCCCC2)cc1	5	18	10	i	7	0.9
CCn1c2ccccc2c2nnc(SCC(=O)NC(CC(C)C)C(=O)OC)nc21 (stereo not drawn)	2	9	-1	i	2	0.9
O=C(CN(Cc1ccco1)C(=O)CNS(=O)(=O)c1ccc(F)cc1)NCc1ccc(F)cc1	0	8	3	i	21	6.1*
COc1ccccc1C1CC(c2ccc(Cl)cc2)Nc2ncnn21 (stereo not drawn)	-4	4	10	i	9	0.9
COCCNC(=O)CN1C(=O)CC(C)(C)S(=O)(=O)c2ccccc21	8	18	3	i	1	0.9
SMILES	Ec RNAP inh	MK inhibit	AP complement	DPM-DC inhibit	Spn PMK inh	TNAP act mid DEA
CCC(=O)Nc1ccc(S(=O)(=O)Nc2cccc(C)c2)cc1OC	7	3	-2	i	7	0.9
Cc1noc(C(=O)N2CC3(C)CC2CC(C)(C)C3)c1Cl (stereo not drawn)	6	1	7	i	5	0.9
CC(OC(=O)c1cccs1)C(=O)NCC1CCCO1 (stereo not drawn)	-4	0	7	i	25*	1
CCCC(=O)Nc1cccc(NC(=O)CN2CCN(c3ccccc3OC)CC2)c1	0	4	6	i	27*	0.9
COc1cc2c(cc1NC(=O)CN(C)Cc1nc3ccccc3c(=O)[nH]1)oc1ccccc12	4	2	-4	i	13	1
O=C(Nc1ccccc1)N(CCCN1CCOCC1)Cc1cc2cc3c(cc2[nH]c1=O)OCCO3	-11	12	-12	x	13	0.9
COCCCNC(=O)c1ccc(N2CCCC2)c(NS(=O)(=O)c2ccc(C)cc2)c1	7	8	5	i	25*	0.9
CCOC(=O)Cc1csc2nc3sc(C)c(C)c3c(=O)n12	2	6	1	i	11	0.9
Cc1cc(C)c2[nH]c(=O)c(CN(CC3CCCO3)S(=O)(=O)c3ccc4c(c3)OCCO4)cc2c1 (stereo not drawn)	8	18	-5	i	15	0.8
O=C(CCN1C(=O)c2ccccc2C1=O)NC1=NCCS1	7	6	-10	i	51*	1
O=C(COc1cnc2ccccc2n1)NCCC1=CCCCC1	3	2	1	+	11	0.9
Cc1coc2cc3oc(=O)c4c(c3cc12)CCC4	1	10	0	+[may fluoresce]	9	0.8
CC(C)OC(=O)CCC1(C(=O)O)CCC(=O)NC1 (stereo not drawn)	7	11	-7	i	25*	0.9
CCOc1ncccc1C(=O)Nc1ccc2c(C)cc(=O)oc2c1	5	0	7	+	0	0.9
Cc1ccc(OC(=O)c2cccc(C(=O)Oc3ccc(C)cn3)n2)nc1	7	0	4	i	0	1.1
CCC(=O)Nc1ccc(NC(=O)c2cccc(OC)c2)nc1	3	4	13	i	13	0.8
CCCn1c(=O)n(C)c(=O)c2c3oc(=O)c(NC(=O)c4ccc(F)cc4)cc3[nH]c21	14	1	2	i	11	x
Cc1ccc2cc(CN(CCO)Cc3nnnn3Cc3ccc(F)cc3)c(=O)[nH]c2c1	8	1	5	i	14	0.9
O=C(NC(O)C(=O)c1cccs1)c1cccnc1 (stereo not drawn)	6	1	0	i	12	1
COC(=O)[C@H](C)NC(=O)Nc1ccc(Oc2ccccc2)cc1	4	14	11	i	10	1
C=CCSc1nnc2n(-c3ccccc3OC)c(=O)c3c4c(sc3n12)CCC4	8	0	8	i	6	0.9
O=C(CN(C(=O)c1ccc2c(c1)OCCO2)c1ccccc1)NCC1CCCO1 (stereo not drawn)	5	7	14	i	11	0.9
Cc1cc(=O)[nH]c(/N=C(\N)Nc2cccc3ccccc23)n1	-2	9	-7	+	19	1.1
O=C(c1cnn2c(C(F)(F)F)cc(-c3ccc4c(c3)OCO4)nc12)N1CCCC1	4	3	4	i	12	0.9
Cc1ccccc1CN1CCN(S(=O)(=O)c2ccc(F)cc2)CC1	8	30	4	+	1	0.9
